Experimental data reported in ChEMBL document CHEMBL2417486, “Exploring natural product chemistry and biology with multicomponent reactions. 5. Discovery of a novel tubulin-targeting scaffold derived from the rigidin family of marine alkaloids” (J Med Chem, 2013).
Values after ≈ are worked out from the molar mass of the structure shown. Active and inactive are the calls of the source. The rule behind the calls is not given here.

Columns and labels:
[1] = test system: MCF7; assay: Growth inhibition of human MCF7 cells after 48 hrs by MTT assay; format: functional; conditions: MCF7, 48 h
Method in brief: (§1)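 Cells seeded at 4 × 10^3 per well, grown 24 h, then treated 48 h at 0.004–100 µM from 100 or 25 mM DMSO stocks. Controls were 0.1% DMSO and phenyl arsine oxide. MTT (5 mg/mL) added for 2 h, formazan dissolved in DMSO, A490 read. […] HeLa/MCF-7 in DMEM, MES-SA lines in RPMI-1640, all with 10% FBS.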

[2] = test system: HeLa; assay: Growth inhibition of human HeLa cells after 48 hrs by MTT assay; format: functional; method in brief: as §1
[3] = Aqueous solubility of the compound by spectrophotometric analysis; format: physicochemical
Method in brief: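 Compound dispersed in ultrapure water at >0.5 mg/mL; supernatant centrifuged repeatedly until no pellet remained, then diluted 1:2 (solution:DMSO). Concentration read from absorbance at peak 335–336 nm against a calibration line made in 1:2 water/DMSO, and corrected for the DMSO dilution.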

[4] = test system: HeLa; assay: Cell cycle arrest in human HeLa cells assessed as accumulation at G2/M phase at 1 uM after 32 hrs using Vybrant Orange staining by flow cytometry relative to control; format: functional, cell-based
Method in brief: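 HeLa cells at 70–80% confluence were seeded at 2 × 10^5 per well in DMEM/10% FBS with penicillin G and streptomycin, left to adhere overnight, then treated at 1 µM for 32 h (0.1% DMSO control). Washed, trypsinized, stained 30 min at 37 °C with 10 µM Vybrant Orange in medium, then analysed by flow cytometry for DNA content.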

[5] = test system: UMSCC22B; assay: Growth inhibition of human UM-SCC-22B cells after 48 hrs by MTT assay; format: functional
[6] = Growth inhibition of human UM-SCC-10B cells after 48 hrs by MTT assay; format: functional
[7] = Growth inhibition of human UM-SCC-22A cells after 48 hrs by MTT assay; format: functional
[8] = Growth inhibition of human UM-SCC-10A cells after 48 hrs by MTT assay; format: functional; conditions: UMSCC-10A
[9] = test system: B16-F10; assay: Growth inhibition of mouse B16F10 cells after 48 hrs by MTT assay; format: functional; conditions: B16-F10, 48 h
[10] = test system: A549; assay: Growth inhibition of human A549 cells after 48 hrs by MTT assay; format: functional; conditions: A549, 48 h
[11] = test system: SK-MEL-28; assay: Growth inhibition of human SK-MEL-28 cells after 48 hrs by MTT assay; format: functional; conditions: SK-MEL-28, 48 h
[12] = Growth inhibition of human U373 cells after 48 hrs by MTT assay; format: functional, U-373MG ATCC; conditions: U373 MG
[13] = Growth inhibition of human Hs683 cells after 48 hrs by MTT assay; format: functional; conditions: Hs 683, 48 h
[14] = target: T1, Tubulin beta (Homo sapiens) (UniProt P68371+Q9H4B7+Q13509+P04350+Q3ZCM7+P07437+Q13885+Q9BVA1+Q9BUF5+A6NNZ2); assay: Inhibition of [3H] radiolabelled colchicine binding to tubulin beta (unknown origin) at 1 uM by DEAE-cellulose filter method; format: protein assay
[15] = target: T1, Tubulin beta (Homo sapiens); assay: Inhibition of [3H] radiolabelled colchicine binding to tubulin beta (unknown origin) at 5 uM by DEAE-cellulose filter method; format: protein assay

Row | Structure (SMILES) | GI50 [1] | GI50 [2] | further results
1 | O=C(c1ccccc1)c1[nH]c2[nH]cnc(=O)c2c1-c1cccc(F)c1 | 70 nM | 65 nM | solubility [3]: 65 µM (≈ 21.7 µg/mL)
2 | O=C(c1ccccc1)c1[nH]c2[nH]cnc(=O)c2c1-c1cncc(Br)c1 | 87 nM | 80 nM | Activity [4]: Active; GI50 [5]: 20 nM; GI50 [6]: 130 nM; GI50 [7]: 120 nM; GI50 [8]: 90 nM; GI50 [9]: 40 nM; GI50 [10]: 20 nM; GI50 [11]: 20 nM; GI50 [12]: 30 nM; GI50 [13]: 20 nM; solubility [3]: 30 µM (≈ 11.9 µg/mL)
3 | COc1ccc(/C=C\c2cc(OC)c(OC)c(OC)c2)cc1O | – | – | inhibition [14]: 89%; inhibition [15]: 99%
4 | COc1cc(C(=O)c2[nH]c3[nH]c(=O)[nH]c(=O)c3c2-c2ccc(O)cc2)ccc1O | > 100000 nM | > 100000 nM | –
5 | O=C(c1ccc(F)cc1)c1[nH]c2[nH]cnc(=O)c2c1-c1cc(Br)cc(Br)c1 | 800 nM | 6300 nM | –
6 | Nc1ncnc2[nH]c(C(=O)c3ccccc3)c(-c3cncc(Br)c3)c12 | > 100000 nM | > 100000 nM | –
7 | O=C(c1ccc(O)cc1)c1[nH]c2[nH]cnc(=O)c2c1-c1ccccc1 | 300 nM | 400 nM | –
8 | COc1ccc(C(=O)c2[nH]c3ncnc(-c4ccc(OC)cc4)c3c2-c2ccc(OC)cc2)cc1 | 8000 nM | 20000 nM | –
9 | O=C(c1ccccc1)c1[nH]c2[nH]cnc(=O)c2c1-c1cccnc1 | 1260 nM | 880 nM | –
10 | O=C(c1ccc(OCc2ccccc2)cc1)c1[nH]c2[nH]cnc(=O)c2c1-c1cc(Br)cc(Br)c1 | 310 nM | 400 nM | –
11 | COc1cc(-c2c(C(=O)c3ccc(O)cc3)[nH]c3[nH]c(=O)[nH]c(=O)c23)ccc1O | > 100000 nM | > 100000 nM | –
12 | COc1ccc(-c2c(C(=O)c3ccccc3)[nH]c3ncnc(-c4ccccc4)c23)cc1 | 75000 nM | 70000 nM | –
13 | O=C(c1ccccc1)c1[nH]c2[nH]cnc(=O)c2c1-c1cccc(Cl)c1 | 60 nM | 100 nM | –
14 | Cc1ccc(-c2ncnc3[nH]c(C(=O)c4ccccc4)c(-c4cc(Br)cc(Br)c4)c23)cc1 | 7000 nM | 9000 nM | –
15 | O=C(c1ccccc1)c1[nH]c2ncnc(-c3ccccc3)c2c1-c1cccnc1 | 51000 nM | 45000 nM | –
16 | COc1cc(-c2c(C(=O)c3ccc(F)cc3)[nH]c3[nH]c(=O)[nH]c(=O)c23)cc(OC)c1OC | > 100000 nM | > 100000 nM | –
17 | O=C(c1ccccc1)c1[nH]c2[nH]cnc(=O)c2c1-c1cccc(I)c1 | 150 nM | 200 nM | –
